# Assays:
# [1] = Inhibition of mTORC2 in human pTEN deficient NCI-PC3 cells assessed as reduction of Akt phosphorylation at Ser473; assay type: cell-based
# PC-3 = experiment: Cytotoxicity against human pTEN deficient PC3 after 3 days; assay type: functional, cell-based; conditions: PC-3, 72 h
# [2] = Selectivity ratio of Ki for PI3Kalpha to Ki for mTOR
# Cytochrome P450 3A4 = Cytochrome P450 3A4 (Homo sapiens, UniProt P08684); experiment: Inhibition of CYP3A4-mediated midazolam and testosterone metabolism; assay type: ADME; conditions: recombinant enzyme
# Chain of Cytochrome P450 3A4 (P08684 whole entry): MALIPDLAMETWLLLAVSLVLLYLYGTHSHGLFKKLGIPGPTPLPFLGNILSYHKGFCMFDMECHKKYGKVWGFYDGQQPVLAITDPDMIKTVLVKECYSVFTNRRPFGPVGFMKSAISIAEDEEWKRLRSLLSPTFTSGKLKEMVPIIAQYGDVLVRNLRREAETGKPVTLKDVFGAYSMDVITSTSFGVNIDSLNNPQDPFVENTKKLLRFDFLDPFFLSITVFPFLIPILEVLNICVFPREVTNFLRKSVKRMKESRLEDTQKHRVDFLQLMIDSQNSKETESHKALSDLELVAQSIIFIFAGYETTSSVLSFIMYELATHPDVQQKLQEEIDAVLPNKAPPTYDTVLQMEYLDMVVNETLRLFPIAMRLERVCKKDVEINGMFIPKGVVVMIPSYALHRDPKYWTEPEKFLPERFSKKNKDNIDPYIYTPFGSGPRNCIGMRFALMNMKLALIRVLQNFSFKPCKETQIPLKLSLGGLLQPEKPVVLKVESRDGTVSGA
# Cytochrome P450 1A2 = biological target: T1, Cytochrome P450 1A2 (Homo sapiens, UniProt P05177); experiment: Inhibition of CYP1A2-mediated phenacetin metabolism; assay type: ADME; conditions: recombinant enzyme
# T1 sequence (P05177 whole entry): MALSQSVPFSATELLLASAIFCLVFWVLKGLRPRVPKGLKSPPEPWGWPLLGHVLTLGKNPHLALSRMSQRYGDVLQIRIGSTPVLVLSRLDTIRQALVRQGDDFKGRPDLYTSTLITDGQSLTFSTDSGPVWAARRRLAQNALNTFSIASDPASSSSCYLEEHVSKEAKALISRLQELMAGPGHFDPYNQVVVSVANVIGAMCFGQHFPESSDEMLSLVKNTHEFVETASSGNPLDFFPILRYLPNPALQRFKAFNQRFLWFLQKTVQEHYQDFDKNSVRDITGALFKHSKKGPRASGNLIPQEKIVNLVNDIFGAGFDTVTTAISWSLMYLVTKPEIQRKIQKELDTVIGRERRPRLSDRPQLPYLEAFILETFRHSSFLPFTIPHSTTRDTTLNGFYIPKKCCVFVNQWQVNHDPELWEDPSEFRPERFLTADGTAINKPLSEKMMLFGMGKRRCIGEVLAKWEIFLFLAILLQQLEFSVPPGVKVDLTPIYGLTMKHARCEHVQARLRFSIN
# Cytochrome P450 2C9 = Cytochrome P450 2C9 (Homo sapiens, UniProt P11712); experiment: Inhibition of CYP2C9-mediated warfarin metabolism; assay type: ADME; conditions: recombinant enzyme
# Chain of Cytochrome P450 2C9 (P11712 whole entry): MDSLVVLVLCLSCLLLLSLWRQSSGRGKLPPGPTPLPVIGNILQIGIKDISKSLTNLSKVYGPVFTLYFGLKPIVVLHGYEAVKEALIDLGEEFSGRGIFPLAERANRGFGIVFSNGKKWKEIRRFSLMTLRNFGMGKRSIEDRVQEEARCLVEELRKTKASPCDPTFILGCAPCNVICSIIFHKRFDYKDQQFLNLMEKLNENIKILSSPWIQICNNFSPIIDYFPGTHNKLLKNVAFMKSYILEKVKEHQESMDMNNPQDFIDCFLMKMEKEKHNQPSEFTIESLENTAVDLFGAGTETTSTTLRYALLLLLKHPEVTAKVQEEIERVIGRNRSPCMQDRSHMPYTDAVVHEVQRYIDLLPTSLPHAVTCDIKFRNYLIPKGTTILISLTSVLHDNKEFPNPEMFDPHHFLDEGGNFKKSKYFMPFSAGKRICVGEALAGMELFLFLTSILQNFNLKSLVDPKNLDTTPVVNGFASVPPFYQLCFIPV
# [3] = Cytotoxicity against human MCF7/neo expressing HER2 after 3 days; assay type: functional
# Cytochrome P450 2C19 = Cytochrome P450 2C19 (Homo sapiens, UniProt P33261); experiment: Inhibition of CYP2C19-mediated mephenytoin metabolism; assay type: ADME; conditions: recombinant enzyme
# Chain of Cytochrome P450 2C19 (P33261 whole entry): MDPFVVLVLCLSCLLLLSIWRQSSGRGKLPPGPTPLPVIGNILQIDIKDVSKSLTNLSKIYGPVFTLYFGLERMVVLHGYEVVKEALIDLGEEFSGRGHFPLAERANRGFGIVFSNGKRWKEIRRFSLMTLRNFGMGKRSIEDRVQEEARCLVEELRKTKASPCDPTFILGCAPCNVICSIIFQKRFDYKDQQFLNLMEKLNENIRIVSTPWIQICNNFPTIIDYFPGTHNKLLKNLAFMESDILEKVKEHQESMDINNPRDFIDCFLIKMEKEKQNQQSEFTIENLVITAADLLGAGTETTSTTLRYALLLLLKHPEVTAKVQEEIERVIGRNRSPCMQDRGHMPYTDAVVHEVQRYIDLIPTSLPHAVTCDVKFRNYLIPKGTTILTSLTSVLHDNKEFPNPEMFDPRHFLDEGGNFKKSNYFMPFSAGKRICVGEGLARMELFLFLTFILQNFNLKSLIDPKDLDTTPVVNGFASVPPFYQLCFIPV
# Cytochrome P450 2D6 = Cytochrome P450 2D6 (Homo sapiens, UniProt P10635); experiment: Inhibition of CYP2D6-mediated dextromethorphan metabolism; assay type: ADME; conditions: recombinant enzyme
# Chain of Cytochrome P450 2D6 (P10635 whole entry): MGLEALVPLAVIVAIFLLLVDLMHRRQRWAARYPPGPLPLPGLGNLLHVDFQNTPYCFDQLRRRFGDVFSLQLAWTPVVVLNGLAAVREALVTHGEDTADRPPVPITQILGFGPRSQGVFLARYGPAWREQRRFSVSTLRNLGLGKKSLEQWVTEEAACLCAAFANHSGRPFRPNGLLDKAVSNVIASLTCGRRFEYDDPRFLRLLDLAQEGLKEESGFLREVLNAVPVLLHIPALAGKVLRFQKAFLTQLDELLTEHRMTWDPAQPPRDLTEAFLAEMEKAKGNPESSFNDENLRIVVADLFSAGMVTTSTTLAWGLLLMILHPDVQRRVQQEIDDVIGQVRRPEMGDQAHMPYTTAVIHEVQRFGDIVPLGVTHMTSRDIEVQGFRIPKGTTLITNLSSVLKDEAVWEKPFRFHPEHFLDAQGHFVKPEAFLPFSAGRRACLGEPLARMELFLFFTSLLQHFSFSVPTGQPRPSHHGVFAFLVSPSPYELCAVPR
# [4] = AUC in mouse at 5 mg/kg, po; assay type: ADME, organism-based; design: dose 5 mg/kg, route oral; conditions: plasma
# [5] = Half life in mouse at 1 mg/kg, iv; assay type: ADME, organism-based; design: dose 1 mg/kg, route intravenous; conditions: in vivo
# [6] = Clearance in mouse at 1 mg/kg, iv; assay type: ADME, organism-based; design: dose 1 mg/kg, route intravenous; conditions: in vivo
# [7] = Clearance in rat liver microsomes; assay type: ADME, Microsome
# How it was run: (§1)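 Hepatic clearance (Clhep) predicted from incubation with human, rat or mouse liver microsomes.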
# [8] = Clearance in mouse liver microsomes; assay type: ADME, Microsome; how it was run: as §1
# [9] = Volume of distribution at steady state in mouse at 1 mg/kg, iv; assay type: ADME, organism-based; design: dose 1 mg/kg, route intravenous; conditions: in vivo, read-out: Vdss
# [10] = Clearance in human liver microsomes; assay type: ADME, Microsome; how it was run: as §1
# [11] = Oral bioavailability in mouse at 5 mg/kg; assay type: ADME, organism-based; conditions: in vivo
# [12] = Plasma protein binding in mouse; assay type: ADME, cell-free; conditions: read-out: PPB (converted)
# [13] = Plasma protein binding in human; assay type: ADME, cell-free; conditions: read-out: PPB (converted)
# [14] = Plasma protein binding in rat; assay type: ADME, cell-free; conditions: read-out: PPB (converted)
Compound,IC50 [1] [nM],Ratio Ki [2],inhibition (INH) (Cytochrome P450 3A4),inhibition (INH) (Cytochrome P450 1A2),inhibition (INH) (Cytochrome P450 2C9),inhibition (INH) (Cytochrome P450 2C19),inhibition (INH) (Cytochrome P450 2D6),AUC [4] [µM·h],half-life [5] [min],clearance [6] [mL/min/kg],CLhep predicted [7] [mL/min/kg],CLhep predicted [8] [mL/min/kg],Vd [9] [L/kg],CLhep predicted [10] [mL/min/kg],bioavailability [11] [%],fraction unbound [12],fraction unbound [13],fraction unbound [14],IC50 (PC-3) [nM],IC50 [3] [nM]
CCOC(=O)Nc1ccc(-c2nc3c(c(N4CCOCC4)n2)CCN(C(=O)c2ccccc2)C3)cc1,115,,,,,,,,,,,,,,,,,,4800,
CCNC(=O)Nc1ccc(-c2nc3c(c(N4CCOCC4)n2)CCN(S(C)(=O)=O)C3)cc1,43,,,,,,,,,,,,,,,,,,430,
CCNC(=O)Nc1ccc(-c2nc(N3CCOCC3)c3sc(C(C)(C)O)cc3n2)cc1,,20,,,,,,,,,,,,,,,,,,
CCNC(=O)Nc1ccc(-c2nc3c(c(N4CCOCC4)n2)CCN(C(=O)c2ccccc2)C3)cc1,22,,,,,,,,,,,,,,,,,,340,
CCNC(=O)Nc1ccc(-c2nc3c(c(N4CCOC[C@@H]4C)n2)CCN(c2nnc(C)o2)C3)cc1,22,,Not Active,Not Active,Not Active,Not Active,Not Active,,,,,,,,,,,,310,130
CCNC(=O)Nc1ccc(-c2nc3c(c(N4CCOC[C@@H]4C)n2)CCN(c2cccnn2)C3)cc1,13,,Not Active,Not Active,Not Active,Not Active,Not Active,0.87,45,44,19,34,1.7,7.3,21.8,,,,140,290
CCNC(=O)Nc1ccc(-c2nc3c(c(N4CCOCC4)n2)CCN(C(=O)OC)C3)cc1,37,,,,,,,,,,,,,,,,,,220,
CCNC(=O)Nc1ccc(-c2nc3c(c(N4CCOC[C@@H]4C)n2)CN(c2ncccn2)CC3)cc1,,,,,,,,2.9,102,38,44,71,2.4,16,62,0.03,0.02,0.03,,

# Now from value to molecule, other results behind:
IC50 [1] [nM],Ratio Ki [2],inhibition (INH) (Cytochrome P450 3A4),inhibition (INH) (Cytochrome P450 1A2),inhibition (INH) (Cytochrome P450 2C9),inhibition (INH) (Cytochrome P450 2C19),inhibition (INH) (Cytochrome P450 2D6),AUC [4] [µM·h],half-life [5] [min],clearance [6] [mL/min/kg],CLhep predicted [7] [mL/min/kg],CLhep predicted [8] [mL/min/kg],Vd [9] [L/kg],CLhep predicted [10] [mL/min/kg],bioavailability [11] [%],fraction unbound [12],fraction unbound [13],fraction unbound [14],Compound,IC50 (PC-3) [nM],IC50 [3] [nM]
22,,,,,,,,,,,,,,,,,,CCNC(=O)Nc1ccc(-c2nc3c(c(N4CCOCC4)n2)CCN(C(=O)OC(C)(C)C)C3)cc1,,
4.3,,Not Active,Not Active,Not Active,Not Active,Not Active,,,,,,,,,,,,CCNC(=O)Nc1ccc(-c2nc3c(c(N4CCOC[C@@H]4C)n2)CCN(c2cnccn2)C3)cc1,55,110
1.5,,Not Active,Not Active,Not Active,Not Active,Not Active,,,,,,,,,,,,CCNC(=O)Nc1ccc(-c2nc3c(c(N4CCOC[C@@H]4CC)n2)CCN(c2ncccn2)C3)cc1,40,38
,,,,,,,0.41,10.8,120,44,80,1.4,15,29,0.03,0.03,0.04,CCNC(=O)Nc1ccc(-c2nc3c(c(N4CCOC[C@@H]4C)n2)CN(c2cnccn2)CC3)cc1,,
8.7,,Not Active,Not Active,Not Active,Not Active,Not Active,2.5,31.8,22,29,58,0.72,19,32,0.02,0.03,0.04,CCNC(=O)Nc1ccc(-c2nc3c(c(N4CCOC[C@@H]4C)n2)CCN(c2nc(C)ns2)C3)cc1,230,69
